Each structure is given as a SMILES string.

A word on the CC50: it is the concentration giving 50% cytotoxicity.

The test relates to Bladder 5637 cells viability, CellTiter-Glo, 72 h. The test can be described thus: cytotoxicity in 5637 bladder cells, dose response, cytotoxicity control for bacterial capsule biogenesis inhibitors, cell-based, set 3 (AID 504831). The gist of the method: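 Test system: Human bladder carcinoma 5637 cell line | Compound dosing: 8 doses, 2.3–300 µM | Timing: 72 h treatment | Measured by: CellTiter-Glo luminescence | Read-out: CC50 from viability relative to cell control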
Turning to `O=C(Nc1cc(-c2ccccc2)sc1C(=O)O)c1cccs1`, the CC50 was 89.3 µM.
With `CCOc1ccc(-c2cc(NC(=O)c3ccc(OC)c(OC)c3)c(C(=O)O)s2)cc1`, the half-maximal cytotoxic concentration (CC50) was 82.8 µM.
Take `Cc1c(C(=O)Nc2cc(-c3ccccc3)sc2C(=O)O)oc2ccccc12`: the half-maximal cytotoxic concentration (CC50) is 48.7 µM.
On to `O=C(Nc1cc(-c2ccccc2)sc1C(=O)O)c1cccc(F)c1`, for which the CC50 was 76.9 µM.
For the compound `O=C(Nc1cc(-c2ccccc2)sc1C(=O)O)c1ccc(Cl)s1`, the CC50 was 71.5 µM.
For `O=C(Nc1cc(-c2ccccc2)sc1C(=O)O)c1cccc(Cl)c1`, the CC50 was 52.6 µM.
In the case of `CCOc1ccc(-c2cc(NC(=O)c3cccc(Cl)c3)c(C(=O)O)s2)cc1`, the CC50 is 83.9 µM.
With `O=C(O)c1sc(-c2ccccc2)cc1NC(=O)C1CCCCC1`, the CC50 was 115 µM.
With `O=C(Nc1cc(-c2ccccc2)sc1C(=O)O)c1cc2ccccc2o1`, the CC50 is 167 µM.
In the case of `O=C(Nc1cc(-c2ccccc2)sc1C(=O)O)c1ccc(Br)o1`, the half-maximal cytotoxic concentration (CC50) is 104 µM.
Regarding `Cc1ccc(C(=O)Nc2cc(-c3ccccc3)sc2C(=O)O)s1`, the CC50 was 63.6 µM.
As for `O=C(Nc1cc(-c2ccccc2)sc1C(=O)O)c1ccc2c(c1)OCCO2`, the CC50 was 82.1 µM.
Regarding `O=C(Nc1cc(-c2ccccc2)sc1C(=O)O)c1cc(Cl)c2c(c1)OCCO2`, the CC50 was 242 µM.
The value for `COC(=O)c1sc(-c2ccccc2)cc1NC(=O)c1c(F)cccc1F` was 10.4 µM; that for `O=C(O)c1sc(-c2ccccc2)cc1NC(=O)C1CCCC1` was 169 µM.
Turning to `Cc1onc(-c2ccccc2)c1C(=O)Nc1cc(-c2ccccc2)sc1C(=O)O`, the CC50 was 52.6 µM.
